Results published in PMC3155308 (The EMBO Journal, 2011).
Residue numbers refer to the chain shown, from its start. Names and notes keep the numbering of the source. “Also recorded” adds a separate entry of the source. One block for each molecule: values may come before it. Where no end group is shown, it is not given here.

Key:
[1] = system: myosin-X MyTH4–FERM cassette; assay: Pull-down with GST-fused C-terminal tail peptides of α- and β-tubulins; assay type: binding, human; conditions: for binding of tubulin C-terminal acidic tail peptides: 20 mM Tris–HCl (pH 8.0), 50 mM NaCl, 1 mM DTT, 4°C, 30 min
In short: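 Purified MyTH4–FERM cassette was mixed with GST-fused α1A-tubulin (399–451) or β2B-tubulin (390–445) tail peptide in 20 mM Tris–HCl pH 8.0, 50 mM NaCl, 1 mM DTT at 4°C for 30 min. Glutathione-Sepharose was then added for 10 min at 4°C, with five washes. Elution used 20 mM glutathione in 50 mM Tris–HCl pH 8.0 with 150 mM NaCl, then SDS–PAGE.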

DCC [2] = assay: Co-immunoprecipitation of DCC with myc-tagged myosin-X MyTH4–FERM; assay type: cell-based; conditions: HEK293T cells, anti-myc antibody, immunoblot
[3] = system: C-terminal acidic tail peptide of β2B-tubulin; assay: Pull-down of wild-type and mutated MyTH4–FERM cassettes with GST-tubulin tail; assay type: binding; conditions: SDS–PAGE
In short: (§1)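 Human myosin-X MyTH4–FERM cassette (wild type or site-directed mutants) was expressed in E. coli BL21Star(DE3) at 20°C with 0.1 mM IPTG. It was Ni-NTA purified, then His-tag cleaved with HRV3C, then run over cation exchange and gel filtration. GST bait was human DCC 1390–1447 or β2B-tubulin 390–445. Cassette and bait were mixed with glutathione-Sepharose at 4°C, washed, and eluates resolved by SDS–PAGE.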

[4] = Analytical ultracentrifugation; assay type: physicochemical; conditions: AUC, mono-modal peak
In short: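 Sedimentation velocity at 20°C and 25 000 r.p.m. Purified protein was in 20 mM Tris (pH 8.5), 150 mM NaCl and 5 mM DTT, at 1 mg/ml (14 μM). Sedimentation data were fitted to obtain the species distribution.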

[5] = system: myosin-X MyTH4–FERM cassette; assay: Gel filtration and AUC of cassette–DCC P3 complex; assay type: binding, human; conditions: through the MyTH4–FERM cassette
DCC [6] = conditions: yeast two-hybrid; ref Zhu et al, 2007; cited from earlier work
microtubules = conditions: ref Weber et al, 2004; cited from earlier work
DCC P3 peptide = assay: Pull-down of wild-type and mutated MyTH4–FERM cassettes with GST-DCC P3 peptide; assay type: binding, human; conditions: SDS–PAGE
In short: as §1

[7] = target: T1, myosin-X MyTH4–FERM cassette K1647D/K1650D (human, UniProt Q9HD67 1486-2058, Δ20 deletion (residues 1872–1891) | K1647D | K1650D); assay: pull-down
T1 sequence (looked up): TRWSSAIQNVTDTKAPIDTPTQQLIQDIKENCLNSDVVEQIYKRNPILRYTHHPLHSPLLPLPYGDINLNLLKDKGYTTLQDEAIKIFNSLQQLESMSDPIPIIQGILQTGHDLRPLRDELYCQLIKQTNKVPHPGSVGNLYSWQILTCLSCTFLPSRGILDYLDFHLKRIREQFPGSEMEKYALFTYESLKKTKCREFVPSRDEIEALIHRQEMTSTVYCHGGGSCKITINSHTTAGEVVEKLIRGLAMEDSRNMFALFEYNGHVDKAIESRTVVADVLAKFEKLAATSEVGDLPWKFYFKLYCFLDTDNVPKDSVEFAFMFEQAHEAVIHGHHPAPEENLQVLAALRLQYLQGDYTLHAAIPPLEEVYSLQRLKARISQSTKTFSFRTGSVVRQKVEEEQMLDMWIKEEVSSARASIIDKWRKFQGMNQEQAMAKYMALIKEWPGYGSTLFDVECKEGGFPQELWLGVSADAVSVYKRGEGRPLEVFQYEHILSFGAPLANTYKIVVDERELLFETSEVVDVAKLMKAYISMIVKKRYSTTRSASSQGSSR

[8] = target: T2, myosin-X MyTH4–FERM cassette F2002K (human, UniProt Q9HD67 1486-2058, Δ20 deletion (residues 1872–1891) | F2002K); assay: pull-down
T2 sequence (looked up): T1 sequence (looked up) with D162K, D165K, F497K

Molecule: α-tubulin C-terminal acidic tail peptide: GST-fused C-terminal tail peptide of α1A-tubulin (399–451)
binding of tubulin C-terminal acidic tail peptides [1]: binds

B1: myc-tagged myosin-X MyTH4–FERM cassette: myc-tagged full-length MyTH4–FERM cassette (residues 1486–2058) (protein)
chain: TRWSSAIQNVTDTKAPIDTPTQQLIQDIKENCLNSDVVEQIYKRNPILRYTHHPLHSPLLPLPYGDINLNLLKDKGYTTLQDEAIKIFNSLQQLESMSDPIPIIQGILQTGHDLRPLRDELYCQLIKQTNKVPHPGSVGNLYSWQILTCLSCTFLPSRGILKYLKFHLKRIREQFPGSEMEKYALFTYESLKKTKCREFVPSRDEIEALIHRQEMTSTVYCHGGGSCKITINSHTTAGEVVEKLIRGLAMEDSRNMFALFEYNGHVDKAIESRTVVADVLAKFEKLAATSEVGDLPWKFYFKLYCFLDTDNVPKDSVEFAFMFEQAHEAVIHGHHPAPEENLQVLAALRLQYLQGDYTLHAAIPPLEEVYSLQRLKARISQSTKTFTPCERLEKRRTSFLEGTLRRSFRTGSVVRQKVEEEQMLDMWIKEEVSSARASIIDKWRKFQGMNQEQAMAKYMALIKEWPGYGSTLFDVECKEGGFPQELWLGVSADAVSVYKRGEGRPLEVFQYEHILSFGAPLANTYKIVVDERELLFETSEVVDVAKLMKAYISMIVKKRYSTTRSASSQGSSR
modifications: left off: myc, end not stated, kept
co-immunoprecipitation of DCC (DCC [2]): co-immunoprecipitation of DCC

B2: MyTH4–FERM cassette (protein)
chain: T1 sequence (looked up) with D162K, D165K
modifications: left off: His6, N-terminal, cleaved
binding to α- and β-tubulin acidic tails ([1]; SDS–PAGE): binds both α- and β-tubulin acidic tails | binding to β2B-tubulin C-terminal tail peptide [3]: shows binding | association state in solution [4]: monomer | cargo-mediated dimerization of myosin-X [5]: no cargo-mediated dimerization was observed | DCC binding in two-hybrid assay (DCC [6]): sufficient for DCC and neogenin binding; also recorded: full DCC-binding affinity | microtubule association (microtubules): sufficient to confer microtubule association

B4: Myo-X (K1647D/K1650D) (protein)
chain: T1 sequence (looked up)
modifications: left off: His6, N-terminal, cleaved
binding to β2B-tubulin C-terminal tail peptide [3]: abolished binding | binding to DCC P3 peptide (DCC P3 peptide): only weakly affected binding | binding to DCC P3 peptide (DCC P3 peptide; listed as K1647D/K1650D): only a slight reduction in DCC binding

B5: GST-fused DCC P3 peptide (residues 1390–1447) (peptide, UniProt P43146 1390-1447, looked up)
chain: ARSPLLPVSVPTAPEVSEESHKPTEDSANVYEQDDLSEQMASLEGLMKQLNAITGSAF
binding result [7]: binds

B7: myc–MyTH4–FERM(ΔC): residues 1486–1954, lacks subdomain C of the FERM domain (protein)
chain: TRWSSAIQNVTDTKAPIDTPTQQLIQDIKENCLNSDVVEQIYKRNPILRYTHHPLHSPLLPLPYGDINLNLLKDKGYTTLQDEAIKIFNSLQQLESMSDPIPIIQGILQTGHDLRPLRDELYCQLIKQTNKVPHPGSVGNLYSWQILTCLSCTFLPSRGILKYLKFHLKRIREQFPGSEMEKYALFTYESLKKTKCREFVPSRDEIEALIHRQEMTSTVYCHGGGSCKITINSHTTAGEVVEKLIRGLAMEDSRNMFALFEYNGHVDKAIESRTVVADVLAKFEKLAATSEVGDLPWKFYFKLYCFLDTDNVPKDSVEFAFMFEQAHEAVIHGHHPAPEENLQVLAALRLQYLQGDYTLHAAIPPLEEVYSLQRLKARISQSTKTFTPCERLEKRRTSFLEGTLRRSFRTGSVVRQKVEEEQMLDMWIKEEVSSARASIIDKWRKFQGMNQEQAMAKYMALIKEWPGYG
modifications: left off: myc, end not stated, kept
co-immunoprecipitation of DCC (DCC [2]): no interaction

The remaining lines, values ahead:

binding of tubulin C-terminal acidic tail peptides [1]: binds
Molecule: β-tubulin C-terminal acidic tail peptide: GST-fused C-terminal acidic tail peptide of β2B-tubulin (390–445) ({GST}-RRKAFLHWYTGEGMDEMEFTEAESNMNDLVSEYQQYQDATADEQGEFEEEEGEDEA; not fully specified)

binding to β2B-tubulin C-terminal tail peptide [3]: no effect on tubulin tail binding | binding to β2B-tubulin C-terminal tail peptide ([3]; listed as F2002K): no effect on binding to the tubulin tail | binding to DCC P3 peptide (DCC P3 peptide): abolished the binding | binding to DCC P3 peptide (DCC P3 peptide; listed as F2002K): abolished DCC binding
B3: Myo-X (F2002K) (protein)
chain: T1 sequence (looked up) with D162K, D165K, F497K
modifications: left off: His6, N-terminal, cleaved

binding result [8]: binds
B6: GST-fused β2B-tubulin C-terminal acidic tail peptide (390–445) (peptide, UniProt Q9BVA1 390-445, looked up)
chain: RRKAFLHWYTGEGMDEMEFTEAESNMNDLVSEYQQYQDATADEQGEFEEEEGEDEA
modifications: also: GST-fused (side not given here)
